Assay results published in ChEMBL document CHEMBL3580662, “(R)-2-Phenylpyrrolidine Substituted Imidazopyridazines: A New Class of Potent and Selective Pan-TRK Inhibitors” (ACS Med Chem Lett, 2015).
Each block holds one compound with its values, some of them ahead of it.

Assays:
[1] = Cytotoxicity against wild type mouse BA/F3 cells assessed as inhibition of cell proliferation after 48 hrs by luciferase reporter gene assay in presence of recombinant mouse IL3; assay type: functional, cell-based; details: BaF3, 48 h
Procedure, shortened: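 Parental wild-type Ba/F3 cells grown with IL-3; proliferation assay, IC50 in μM.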

[2] = target: Tyrosine-protein kinase JAK2 (Homo sapiens, UniProt O60674); experiment: Inhibition of Tel-fused JAK2 (unknown origin) expressed in mouse BA/F3 cells after 48 hrs by luciferase reporter gene assay in absence of recombinant mouse IL3; assay type: cell-based; details: baf3
[3] = AUC in Sprague-Dawley rat at 10 mg/kg, po; assay type: ADME, organism-based; details: in vivo
Procedure, shortened: (§1)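 Male Sprague–Dawley rats dosed intravenously at 3 mg/kg and orally at 10 mg/kg, each as a solution in 75% PEG300/25% D5W. Plasma sampled for clearance, Vss, T1/2, oral AUC, Cmax and oral bioavailability F(%).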

[4] = Half life in Sprague-Dawley rat at 3 mg/kg, iv and 10 mg/kg, po; assay type: ADME, organism-based; details: in vivo; procedure, shortened: as §1
Rattus norvegicus [5] = experiment: Plasma clearance in Sprague-Dawley rat at 3 mg/kg, iv and 10 mg/kg, po relative to hepatic blood flow; assay type: ADME, organism-based; details: in vivo
[6] = Ratio of AUC in brain to AUC in plasma of Balb/C mouse at 20 mg/kg, po; assay type: ADME, organism-based; details: brain and plasma, read-out: Ratio AUC
[7] = Oral bioavailability in Sprague-Dawley rat at 10 mg/kg; assay type: ADME, organism-based; details: in vivo; procedure, shortened: as §1
[8] = Plasma clearance in Sprague-Dawley rat at 3 mg/kg, iv and 10 mg/kg, po; assay type: ADME, organism-based; procedure, shortened: as §1
[9] = Volume of distribution at steady state in Sprague-Dawley rat at 3 mg/kg, iv and 10 mg/kg, po; assay type: ADME, organism-based; details: in vivo, read-out: Vdss; procedure, shortened: as §1
[10] = Ratio of Cmax in brain to Cmax in plasma of Balb/C mouse at 20 mg/kg, po; assay type: ADME, organism-based; details: brain and plasma, read-out: BPR
[11] = Cmax in Sprague-Dawley rat at 10 mg/kg, po; assay type: ADME, organism-based; parameters: dose 10 mg/kg, route oral; details: in vivo; procedure, shortened: as §1
[12] = Half life in Wistar rat at 3 mg/kg, iv and 10 mg/kg, po; assay type: ADME, organism-based; details: in vivo
Procedure, shortened: (§2)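 Male Wistar rats given 3 mg/kg IV and 10 mg/kg PO, formulated as a solution in 75% PEG300/25% D5W. Plasma PK parameters derived: CL, Vss, T1/2, AUC and Cmax after oral dosing, and F(%).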

[13] = Plasma clearance in Wistar rat at 3 mg/kg, iv and 10 mg/kg, po; assay type: ADME, organism-based; procedure, shortened: as §2
[14] = Oral bioavailability in Wistar rat at 10 mg/kg; assay type: ADME, organism-based; details: in vivo; procedure, shortened: as §2
[15] = Volume of distribution at steady state in Wistar rat at 3 mg/kg, iv and 10 mg/kg, po; assay type: ADME, organism-based; details: in vivo, read-out: Vdss; procedure, shortened: as §2
[16] = Cmax in Wistar rat at 10 mg/kg, po; assay type: ADME, organism-based; parameters: dose 10 mg/kg, route oral; details: in vivo; procedure, shortened: as §2
KM12 [17] = experiment: Antitumor activity against human KM12 cells xenografted in CRL RNU nude rat assessed as induction of tumor regression at 50 mg/kg, po bid administered for 14 days relative to vehicle-treated control; assay type: functional
Procedure, shortened: (§3)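 Female CRL RNU nude rats transplanted with KM12 tumor tissue; dosing started 10 days postimplant, twice daily for 14 days at 6.25, 12.5, 25 or 50 mg/kg alongside vehicle. Efficacy read as tumor volume.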

Rattus norvegicus [18] = experiment: Plasma clearance in Wistar rat at 3 mg/kg, iv and 10 mg/kg, po relative to hepatic blood flow; assay type: ADME, organism-based; details: in vivo
[19] = AUC in Wistar rat at 10 mg/kg, po; assay type: ADME, organism-based; details: in vivo; procedure, shortened: as §2
KM12 [20] = experiment: Antitumor activity against human KM12 cells xenografted in po dosed CRL RNU nude rat assessed as tumor growth inhibition administered as bid for 14 days; assay type: functional, organism-based; procedure, shortened: as §3
Rattus norvegicus [21] = experiment: Toxicity in CRL RNU nude rat xenografted with human KM12 cells assessed as increase in body weight at 25 to 50 mg/kg, po bid administered for 14 days measured on day 14 post last dose; assay type: organism-based; details: in vivo, 336 h
[22] = target: BDNF/NT-3 growth factors receptor (Homo sapiens, UniProt Q16620); experiment: Inhibition of TRKB (unknown origin) by scintillation proximity assay
Procedure, shortened: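 TRKB biochemical inhibition measured by scintillation proximity assay; IC50 reported.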

Sequence of Tyrosine-protein kinase JAK2 (O60674 whole entry, looked up, the tested form may be a part): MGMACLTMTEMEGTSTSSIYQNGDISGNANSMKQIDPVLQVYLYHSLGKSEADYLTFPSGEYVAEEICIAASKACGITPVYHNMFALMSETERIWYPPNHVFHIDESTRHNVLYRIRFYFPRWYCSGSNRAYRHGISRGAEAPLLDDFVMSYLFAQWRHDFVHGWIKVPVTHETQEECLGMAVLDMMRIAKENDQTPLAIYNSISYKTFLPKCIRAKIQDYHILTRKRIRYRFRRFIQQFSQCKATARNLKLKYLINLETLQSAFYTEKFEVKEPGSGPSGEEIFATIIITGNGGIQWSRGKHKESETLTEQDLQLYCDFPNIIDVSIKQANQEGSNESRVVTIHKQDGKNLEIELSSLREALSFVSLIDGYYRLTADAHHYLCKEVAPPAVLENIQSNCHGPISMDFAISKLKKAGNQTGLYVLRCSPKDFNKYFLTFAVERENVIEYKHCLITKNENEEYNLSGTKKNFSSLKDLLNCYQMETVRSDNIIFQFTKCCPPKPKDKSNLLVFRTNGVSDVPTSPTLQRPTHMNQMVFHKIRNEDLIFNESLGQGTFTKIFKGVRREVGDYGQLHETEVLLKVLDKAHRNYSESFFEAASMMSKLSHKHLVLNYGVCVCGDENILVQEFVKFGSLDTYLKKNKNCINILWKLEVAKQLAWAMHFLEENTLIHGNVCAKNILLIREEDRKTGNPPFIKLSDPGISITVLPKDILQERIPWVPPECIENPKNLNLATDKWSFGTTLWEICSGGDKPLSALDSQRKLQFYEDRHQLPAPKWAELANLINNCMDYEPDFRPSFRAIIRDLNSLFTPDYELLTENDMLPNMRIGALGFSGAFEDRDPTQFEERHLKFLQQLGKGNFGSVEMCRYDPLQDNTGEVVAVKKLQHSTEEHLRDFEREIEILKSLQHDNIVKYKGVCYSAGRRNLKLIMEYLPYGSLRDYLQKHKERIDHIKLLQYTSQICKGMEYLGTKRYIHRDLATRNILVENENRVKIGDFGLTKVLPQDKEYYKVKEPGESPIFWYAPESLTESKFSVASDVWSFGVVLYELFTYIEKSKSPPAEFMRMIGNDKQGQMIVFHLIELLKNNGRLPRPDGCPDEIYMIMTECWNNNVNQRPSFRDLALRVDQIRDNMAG
Sequence of BDNF/NT-3 growth factors receptor (Q16620 whole entry): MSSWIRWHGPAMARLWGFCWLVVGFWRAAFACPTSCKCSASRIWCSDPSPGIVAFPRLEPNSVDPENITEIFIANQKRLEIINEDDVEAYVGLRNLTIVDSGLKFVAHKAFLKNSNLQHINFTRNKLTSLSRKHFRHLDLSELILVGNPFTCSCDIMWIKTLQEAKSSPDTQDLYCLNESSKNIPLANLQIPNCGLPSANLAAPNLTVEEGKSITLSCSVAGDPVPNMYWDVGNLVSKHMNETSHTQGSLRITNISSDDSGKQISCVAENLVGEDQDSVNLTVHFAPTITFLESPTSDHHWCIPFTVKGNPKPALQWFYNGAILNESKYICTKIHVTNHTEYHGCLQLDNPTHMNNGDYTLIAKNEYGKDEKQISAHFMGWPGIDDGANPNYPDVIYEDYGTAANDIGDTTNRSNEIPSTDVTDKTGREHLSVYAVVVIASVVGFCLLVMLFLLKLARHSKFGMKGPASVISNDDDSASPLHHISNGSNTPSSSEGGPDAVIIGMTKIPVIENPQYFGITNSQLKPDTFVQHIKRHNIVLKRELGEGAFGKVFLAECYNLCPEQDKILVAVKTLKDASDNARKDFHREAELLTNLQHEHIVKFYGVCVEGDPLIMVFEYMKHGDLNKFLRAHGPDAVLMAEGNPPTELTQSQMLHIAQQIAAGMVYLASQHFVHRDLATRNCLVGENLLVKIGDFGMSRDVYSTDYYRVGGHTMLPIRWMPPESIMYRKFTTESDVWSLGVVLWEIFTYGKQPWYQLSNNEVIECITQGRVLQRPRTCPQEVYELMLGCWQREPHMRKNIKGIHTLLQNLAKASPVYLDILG

Compound: NS(=O)(=O)c1ccc(-c2cnc3ccc(NCc4cccc(F)c4)nn23)cc1
IC50 [1]: 2.53 µM

Compound: CN(Cc1ccccc1)c1ccc2ncc(-c3ccc(C#N)cc3)n2n1
IC50 [1]: 5.89 µM

IC50 [2]: 6.7 µM
Compound: Fc1cccc([C@H]2CCCN2c2ccc3ncc(-c4ccccn4)n3n2)c1
IC50 [1]: > 10 µM

Compound: COc1ccccc1CNc1ccc2ncc(-c3ccc(C#N)cc3)n2n1
IC50 [1]: 1.01 µM

AUC [3]: 1.9 µM·h
half-life [4]: 54 min
CL (Rattus norvegicus [5]): 82%
Kp [6]: 0.8
bioavailability [7]: 26%
clearance [8]: 45.5 mL/min/kg
Vd [9]: 2.4 L/kg
Kp [10]: 0.8
Cmax [11]: 250 nM
IC50 [2]: 2.7 µM
Compound: O=C(O)CN1CCN(c2cc(-c3cnc4ccc(N5CCC[C@@H]5c5cccc(F)c5)nn34)ccn2)CC1
IC50 [1]: 4.79 µM

Compound: OCc1ccc(-c2cnc3ccc(NCc4cccc(F)c4)nn23)cc1
IC50 [1]: 1.92 µM

Compound: N#Cc1ccc(-c2cnc3ccc(NCc4cccc(F)c4)nn23)cc1
IC50 [1]: 3.92 µM

Compound: N#Cc1cccc(-c2cnc3ccc(NCc4ccccc4)nn23)c1
IC50 [1]: > 10 µM

Compound: N#Cc1ccc(-c2cnc3ccc(N4CCOCC4c4cccc(F)c4)nn23)cc1 (racemic)
IC50 [1]: > 10 µM

Compound: O=C(Nc1ccc(-c2cnc3ccc(NCc4cccc(F)c4)nn23)cc1)C1CCOCC1
IC50 [1]: 3 µM

half-life [12]: 96 min
clearance [13]: 45.2 mL/min/kg
bioavailability [14]: 27%
Vd [15]: 4.9 L/kg
Cmax [16]: 215 nM
Kp [6]: 0.2
CL (Rattus norvegicus [18]): 82%
Kp [10]: 0.2
AUC [19]: 1.88 µM·h
IC50 [2]: 5.6 µM
Compound: OC1CCN(c2cc(-c3cnc4ccc(N5CCC[C@@H]5c5cccc(F)c5)nn34)ccn2)CC1
IC50 [1]: 5.91 µM
Activity (KM12 [17]): 20%
TGI (KM12 [20]): Dose-dependent effect
Activity (Rattus norvegicus [21]): Toxic

Compound: N#Cc1ccc(-c2cnc3ccc(N4CCCCC4c4cccc(F)c4)nn23)cc1 (racemic)
IC50 [1]: > 10 µM

Compound: N#Cc1ccc(-c2cnc3ccc(N4CCCC4c4cccc(F)c4)nn23)cc1 (racemic)
IC50 [1]: > 10 µM

Compound: N#Cc1ccc(-c2cnc3ccc(N4CCC[C@@H]4c4cccc(F)c4)nn23)cc1
IC50 [1]: > 10 µM

AUC [3]: 0.659 µM·h
half-life [4]: 49.8 min
CL (Rattus norvegicus [5]): 100%
bioavailability [7]: 10%
clearance [8]: 56.9 mL/min/kg
Vd [9]: 2.3 L/kg
Cmax [11]: 110 nM
Compound: OC1CCN(c2cccc(-c3cnc4ccc(N5CCC[C@@H]5c5cccc(F)c5)nn34)n2)CC1
IC50 [1]: > 10 µM

Compound: N#Cc1ccc(-c2cnc3ccc(N4CCC[C@H]4c4cccc(F)c4)nn23)cc1
IC50 [1]: 9.23 µM

IC50 [22]: 0.083 µM
IC50 [2]: 4.7 µM
Compound: N#Cc1ccc(-c2cnc3ccc(NCc4ccccc4)nn23)cc1
IC50 [1]: 7.13 µM
